# Sampled rows, rich in hits. Any-hit rate of the full collection: about 1.9%.
# SR-BI DiI inh: inhibitors of mouse SR-BI mediated HDL lipid uptake; Q61009; inhibition, % at 12.5 µM; ldlA[mSR-BI] CHO cells, DiI-HDL uptake fluorescence, 3 h; actives 0.96% (n = 320,000); AID 488896;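 active = mean replicate inhibition of at least 70% and a set share of replicates each scoring 70 or more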;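 also: 0% = median of neutral control wells and 100% = median of positive control wells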
# Target sequence (Q61009 whole entry, looked up): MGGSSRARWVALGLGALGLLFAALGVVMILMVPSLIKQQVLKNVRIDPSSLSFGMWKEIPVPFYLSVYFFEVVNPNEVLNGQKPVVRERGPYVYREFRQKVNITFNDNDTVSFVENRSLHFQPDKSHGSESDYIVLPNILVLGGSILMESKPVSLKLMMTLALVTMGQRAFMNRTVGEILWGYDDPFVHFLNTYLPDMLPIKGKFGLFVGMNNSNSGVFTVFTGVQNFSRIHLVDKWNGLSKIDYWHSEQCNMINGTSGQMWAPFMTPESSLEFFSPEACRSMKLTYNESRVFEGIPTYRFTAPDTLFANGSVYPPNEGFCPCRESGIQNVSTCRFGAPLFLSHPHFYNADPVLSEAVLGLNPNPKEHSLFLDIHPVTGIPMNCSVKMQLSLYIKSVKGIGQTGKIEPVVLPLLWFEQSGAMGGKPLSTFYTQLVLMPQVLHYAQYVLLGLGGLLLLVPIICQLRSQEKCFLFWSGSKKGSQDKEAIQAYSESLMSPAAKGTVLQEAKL
# Neddylation inh: blocks human cullin neddylation; P61081+Q13564; TR-FRET cullin neddylation, biochemical; inhibition, % at 25 µM; actives 0.58% (n = 360,000); AID 651699; in the data active = inhibition above about 36%
# SR-BI uptake up: SR-BI HDL lipid transfer activation. CHO ldlA[mSR-BI] cells, DiI-HDL uptake fluorescence, 3 h; 100 = double the neutral-control signal. activation, % at 12.5 µM. actives 0.096% (n = 320,000). AID 504775;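 active = mean replicate activation of at least 60% and every replicate at or above 60%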;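 also: 0% = median plate neutral-control signal and 100% = twice that signal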
#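 Material – SR-BI-overexpressing, LDLR-lacking CHO cells · Medium – BSA-supplemented, HEPES-buffered Ham's F12, pH 7.4 · Doses – single concentration · Times – compound with DiI-HDL co-incubation, 3 h at 37 °C · Measured by – bottom-read fluorescence, 550/595 nm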
# UBC13 inh: human UBC13 polyubiquitination inhibition. UBC13 polyubiquitin chain formation, TR-FRET. AID 485273. inhibition, % at 20 µM. actives 0.47% (n = 330,000). P61088; in the data active = inhibition above about 45%, passing the limit was not always enough
# An asterisk follows results filed as active; i = inactive; / = no result given.
SMILES,SR-BI DiI inh,Neddylation inh,SR-BI uptake up,UBC13 inh
CCN=c1scc(C)n1/N=C/c1cc(Br)c(O)c(OC)c1,72*,26,-72,-14
O=C(COC(=O)c1cc([N+](=O)[O-])ccc1N1CCOCC1)c1ccc(F)cc1,84*,-20,-84,7
C=CCN1C(=O)C(Cc2cccc(Cl)c2)SC1=Nc1ccc(C(=O)O)cc1 (stereo not given),-63,9,63*,-5
COCCNC(=O)CSc1ccccc1C(=O)NCC1CCCCC1,-22,0,22,3
O=C(NN=Cc1cc(Cl)ccc1[N+](=O)[O-])c1cccc2ccccc12,40,2,-40,/
COc1ccc(C(C(=O)Nc2ccc(F)cc2)N2CCN(CC(=O)N3CCCC3)CC2)cc1 (stereo not given),/,12,/,/
O=C1NCCc2onc(-c3ccc(Br)cc3)c21,/,-4,/,/
CC(=O)Nc1sc(N)nc1-c1ccccc1,-41,3,41,5
Cc1nn2c(=O)[nH]cnc2c1Cl,/,-5,/,/
CCN1CCN(c2ccc(S(=O)(=O)N3CCCCC3)cc2NC(=O)CC(C)c2ccccc2)CC1 (stereo not given),-47,6,47,6
CC(C)c1cc(C(=O)OCC(=O)NC2CC2)c(O)c(C(C)C)c1,/,27,/,/
COc1ccc(COc2cc(-c3cccc(OC)c3)nc3ccc(NC(=O)c4ccc(N(C)C)cc4)cc23)cc1,90*,-4,-90,1
COc1cc(N/N=C(\C)c2ccc(O)c(C)c2)nc(-c2ccccc2)n1,92*,29,-92,15
Cc1ccc(NC(=S)N/N=C/c2c(C)[nH]c3ccccc23)cc1,102*,5,-102,23
OC1CC2CCC(C1)N2CCCN1c2ccccc2Sc2ccc(Cl)cc21 (stereo not given),-15,-7,15,/
COc1cc(/C=N/NC(=O)c2cccs2)ccc1OCc1ccccc1,43,35,-43,9
C#CCOCCOCCOCCNc1nc(N2CCN(C(=O)[C@H](Cc3cc4ccccc4[nH]3)n3cc([C@@H](N)C(C)CC)nn3)CC2)nc(N2CCN(C(=O)[C@H](Cc3cc4ccccc4[nH]3)n3cc([C@@H](N)CC(C)C)nn3)CC2)n1 (stereo not given in full),/,/,/,61*
CCC(C)Sc1ccc(-c2nc3cc(C)ccn3c2NC2CCCCC2)cc1 (stereo not given),81*,/,-81,38
CCOC(=O)CCCCCC(=O)Nc1ccc2c(c1)C(=O)N([C@H](C)CO)C[C@@H](C)[C@@H](CN(C)C(=O)CCC(F)(F)F)OCCCC[C@H](C)O2,/,7,/,/
Cc1ccc(OCCNC(=O)c2cc(C(=O)NCCOc3ccc(C)cc3)cc([N+](=O)[O-])c2)cc1,71*,-18,-71,-26
COc1ccc2oc(C(=O)OCC(=O)Nc3ccc(OC)c(S(N)(=O)=O)c3)c(C)c2c1,34,53*,-34,8
COc1ccc(-c2cc(C(F)(F)F)n3nc(C(=O)NCCN4CCOCC4)cc3n2)cc1,77*,/,-77,10
COC(=O)c1ccccc1CSc1nsc(/C=C/N(C)C)c1C#N,101*,-40,-101,-6
CSCCC(C(=O)NC1CCCC1)n1c(C2CCCC2)nc2ccccc21 (stereo not given),/,9,/,/
CC(=O)c1c(C)[nH]c(C(=O)OCC(=O)N2CCN(c3ccccc3)CC2)c1C,/,2,/,/
SMILES,SR-BI DiI inh,Neddylation inh,SR-BI uptake up,UBC13 inh
CCCc1ccc(-c2cc(C(=O)N/N=C/c3ccc([N+](=O)[O-])o3)c3ccccc3n2)cc1,95*,7,-95,-17
COc1ccc(-c2nc(N/N=C(\C)c3ccc(O)cc3)c3ccccc3n2)cc1,/,-2,/,8
C[C@H](CO)N1C[C@H](C)[C@@H](CN(C)C(=O)Nc2ccccc2F)OCc2cnnn2CCCC1=O,/,-6,/,/
CN1/C(=C\C(=O)c2cccnc2)Sc2ccccc21,25,4,-25,-3
COc1ccc(NCC(=O)Nc2ccc(C#N)cc2)cc1Cl,95*,5,-95,-11
Cc1ccc(S(=O)(=O)C(C#N)c2nc3ccccc3nc2N2CC(C)OC(C)C2)cc1C (stereo not given),8,/,-8,-29
CC(C)CN1CC(=O)N2C(c3ccccc3)c3[nH]c4ccccc4c3C[C@H]2C1=O (stereo not given in full),78*,-2,-78,-2
COc1ccc2oc(C(=O)OCC(=O)N(C)C3CCCCC3)c(C)c2c1,33,59*,-33,8
COc1cc2c(cc1NC(=O)C(C)Sc1ccc(C)cc1)oc1ccccc12 (stereo not given),79*,12,-79,-4
CCc1nc(Nc2ccncc2)c2oc3ccccc3c2n1,-8,42*,8,12
CN1CCN(CCNC(=O)c2ccc3nc(-c4ccc(F)cc4)c(-c4ccc(F)cc4)nc3c2)CC1,45,51*,-45,26
O=C(Nc1cccc(S(=O)(=O)N2CCOCC2)c1)c1ccc(Cl)c([N+](=O)[O-])c1,35,-26,-35,4
CCOC(=O)C1=CCC(c2ccccc2)N(S(=O)(=O)c2ccccc2C)C1 (stereo not given),/,-7,/,/
CC1(c2ccc(Cl)cc2Cl)NC(=O)N(CC(=O)NCCC2=CCCCC2)C1=O (stereo not given),/,9,/,/
CCOC(=O)c1c(NC(=O)C(=O)N/N=C/c2ccccc2O)sc2c1CCCCC2,127*,36,-127,-11
Cc1ccc(OCC(=O)N/N=C\c2ccc(C)o2)c([N+](=O)[O-])c1,-10,-42,10,/
C#CCOCCOCCOCCNc1nc(N2CCN(C(=O)CCCCCCCCCCNC(=O)[C@H]([C@@H](C)CC)n3cc(CCCCN=C(N)N)nn3)CC2)nc(N2CCN(C(=O)CCCCCCCCCCNC(=O)[C@H](CO)n3cc(CCCCCN)nn3)CC2)n1,59,-7,-59,123*
COc1cccc(/C=N/NC(=O)c2cc3c(OC)ccc(OC)c3[nH]2)c1O,144*,3,-144,-8
COC(=O)Nc1sc2c(c1C(N)=O)CCC(C)C2 (stereo not given),48,11,-48,-12
C[C@H](O)c1[nH]c2cc(F)ccc2c1[C@H](C)O,5,-4,-5,-18
C[C@H](O)[C@@H]1C(=O)N2CCc3c([nH]c4ccccc34)[C@@H]2C[C@@H]1N(C)C(=O)c1ccco1,/,37,/,/
COc1ccc(/C=N/NC(=O)c2nc(-c3ccccc3)n(-c3ccccc3)n2)c(O)c1,63,48*,-63,0
COc1ccc(C(=O)N/N=C/c2cc(Br)ccc2O)cc1OC,120*,9,-120,-8
COC(=O)C1OC(OC2CC[C@]3(C)C(CC[C@@]4(C)[C@@H]3CC=C3[C@@H]5CC(C)(C)CC[C@]5(C(=O)OC5OC(CO)C(O)C(O)C5O)CC[C@]34C)C2(C)C)C(O)C(O)C1O[C@H]1OCC(O)C(O)C1O (stereo not given in full),-119,-4,119*,21
C[C@@H]1ON(C)[C@H]2C[C@H]3c4cc(-c5cccc(F)c5)ccc4CCN3C(=O)[C@@H]12,12,6,-12,/
SMILES,SR-BI DiI inh,Neddylation inh,SR-BI uptake up,UBC13 inh
Cc1ccccc1OCC(=O)NC(=S)Nc1ccc(N2CCOCC2)c(Cl)c1,i,-4,867*,-1
O=C(N/N=C/c1cc([N+](=O)[O-])ccc1O)c1cccc2ccccc12,129*,-21,-129,-8
O=C(OCc1ccccc1)c1cccc(-c2nnc(-c3ccccc3)o2)c1,-62,12,62*,8
Cc1ncc(C(=O)O)c(C(=O)O)c1N,-12,40*,12,10
O=C(CCc1ccccc1)NNC(=S)NC(=O)c1ccccc1,4,-1,-4,-32
CC(C)N1CC(O)=C(c2nc3ccccc3[nH]2)C1=N,-9,7,9,-1
CC(C)(C)C1CCc2c(sc(NC(=O)C3CCCO3)c2C(N)=O)C1 (stereo not given),78*,9,-78,14

# Source: PubChem BioAssay (several laboratories)
